From ChEMBL document CHEMBL1165887, “Structure-activity relationships of monomeric C2-aryl pyrrolo[2,1-c][1,4]benzodiazepine (PBD) antitumor agents” (J Med Chem, 2010)

Experiments:
[1] = tested on: K562; experiment: Cytotoxicity against human K562 cells after 96 hrs by alamar blue assay; assay type: functional, cell-based; settings: K562, 96 h
How it was run: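 K562 cells kept in RPMI with 10% fetal calf serum and 2 mM glutamine, seeded at 10⁴ cells/mL. Compounds serially diluted in DMSO and added in triplicate; exposure 96 h at 37 °C, 5% CO₂. Alamar Blue (1 μM final) then added for a further 4 h; read by fluorescence emission at 580-620 nm.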

[2] = Growth inhibition of human NCI60 cells after 48 hrs by SRB assay; assay type: functional; settings: NCI60, 48 h; for CC50: read-out: LC50 (the source's name)

## COc1cc2c(cc1OC)C(=O)N1C=C(c3ccc(C(=O)O)cc3)C[C@H]1C=N2
[1]
  IC50: > 1000 nM
[2]
  GI50: 13200 nM
  TGI: 23400 nM
  CC50: 25100 nM

## COc1cc2c(cc1OC)C(=O)N1C=C(c3ccc(C(C)(C)C)cc3)C[C@H]1[C@H](S(=O)(=O)O)N2
[1]
  IC50: 70 nM
[2]
  GI50: 8 nM
  TGI: 50 nM
  CC50: 47.8 nM

## COc1cc2c(cc1OC)C(=O)N1C=C(c3ccc(N4CCOCC4)cc3)C[C@H]1C=N2
[1]
  IC50: 8.8 nM
[2]
  GI50: 5 nM
  TGI: 160 nM
  CC50: 13200 nM

## COc1cc2c(cc1OC)C(=O)N1C=C(c3cccc(C)c3)C[C@H]1C=N2
[1]
  IC50: 9.5 nM
[2]
  GI50: 5 nM
  TGI: 70 nM
  CC50: 7580 nM

## COc1cc2c(cc1OC)C(=O)N1C=C(c3ccc(C(N)=O)cc3)C[C@H]1C=N2
[1]
  IC50: 15.6 nM
[2]
  GI50: 9 nM
  TGI: 460 nM
  CC50: 13800 nM

## COc1cc2c(cc1OC)C(=O)N1C=C(c3cn[nH]c3)C[C@H]1C=N2
[1]
  IC50: 20.1 nM
[2]
  GI50: 12 nM
  TGI: 270 nM
  CC50: 6460 nM

## COc1cc2c(cc1OC)C(=O)N1C=C(c3cccc(C(=O)NCCN(C)C)c3)C[C@H]1C=N2
[1]
  IC50: 119 nM
[2]
  GI50: 27 nM
  TGI: 1860 nM
  CC50: 10500 nM

## COc1cc2c(cc1OC)C(=O)N1C=C(c3cc4ccccc4o3)C[C@H]1C=N2
[1]
  IC50: 10.8 nM
[2]
  GI50: 6 nM
  TGI: 50 nM
  CC50: 440 nM

## COc1cc2c(cc1OC)C(=O)N1C=CC[C@H]1C=N2
[1]
  IC50: 14.4 nM
[2]
  GI50: 1350 nM
  TGI: 8130 nM
  CC50: 60200 nM

## COc1cc2c(cc1OC)C(=O)N1C=C(/C=C/c3ccc(Cl)cc3)C[C@H]1C=N2
[1]
  IC50: 15.4 nM
[2]
  GI50: 5 nM
  TGI: 20 nM
  CC50: 1000 nM

## C=CC1=CN2C(=O)c3cc(OC)c(OC)cc3N=C[C@@H]2C1
[1]
  IC50: 2.7 nM
[2]
  GI50: 78 nM
  TGI: 1230 nM
  CC50: 30200 nM

## COc1ccc2cc(C3=CN4C(=O)c5cc(OC)c(OC)cc5N=C[C@@H]4C3)ccc2c1
[1]
  IC50: 2.3 nM
[2]
  GI50: 0.9 nM
  TGI: 7 nM
  CC50: 270 nM

## COc1cc2c(cc1OC)C(=O)N1C=C(c3cnn(C)c3)C[C@H]1C=N2
[1]
  IC50: 12.2 nM
[2]
  GI50: 3 nM
  TGI: 50 nM
  CC50: 5370 nM

## COc1cc2c(cc1OC)C(=O)N1C=C(c3cccc(C#N)c3)C[C@H]1C=N2
[1]
  IC50: 15.1 nM
[2]
  GI50: 4 nM
  TGI: 560 nM
  CC50: 16200 nM

## COc1cc2c(cc1OC)C(=O)N1C=C(c3ccc(C(=O)N4CCN(C)CC4)cc3)C[C@H]1C=N2
[1]
  IC50: 59.5 nM
[2]
  GI50: 15 nM
  TGI: 710 nM
  CC50: 13800 nM

## COc1cc2c(cc1OC)C(=O)N1C=C(c3ccncc3)C[C@H]1C=N2
[1]
  IC50: 28.7 nM
[2]
  GI50: 18 nM
  TGI: 600 nM
  CC50: 26900 nM

## CCOc1ccc2cc(C3=CN4C(=O)c5cc(OC)c(OC)cc5N=C[C@@H]4C3)ccc2c1
[1]
  IC50: 12.6 nM
[2]
  GI50: 2 nM
  TGI: 20 nM
  CC50: 1950 nM

## COc1cc2c(cc1OC)C(=O)N1C=C(c3ccc(N4CCN(C)CC4)cc3)C[C@H]1C=N2
[1]
  IC50: 0.63 nM
[2]
  GI50: 5 nM
  TGI: 80 nM
  CC50: 8320 nM

## COc1cc2c(cc1OC)C(=O)N1C=C(c3cccc([N+](=O)[O-])c3)C[C@H]1C=N2
[1]
  IC50: 58.1 nM
[2]
  GI50: 5 nM
  TGI: 50 nM
  CC50: 5620 nM

## COc1cc2c(cc1OC)C(=O)N1C=C(c3ccc(NC(C)=O)cc3)C[C@H]1C=N2
[1]
  IC50: 29.7 nM
[2]
  GI50: 6 nM
  TGI: 200 nM
  CC50: 11500 nM

## COc1cc2c(cc1OC)C(=O)N1C=C(c3cccc(C(=O)O)c3)C[C@H]1C=N2
[1]
  IC50: > 1000 nM

## COc1cc2c(cc1OC)C(=O)N1C=C(c3ccc4ccc5cccc6ccc3c4c56)C[C@H]1C=N2
[1]
  IC50: 86.2 nM
[2]
  GI50: 398 nM
  TGI: 1440 nM
  CC50: 10700 nM

## COc1cc2c(cc1OC)C(=O)N1C=C(c3cccc(OC(F)(F)F)c3)C[C@H]1C=N2
[1]
  IC50: 76.5 nM
[2]
  GI50: 6 nM
  TGI: 180 nM
  CC50: 7240 nM

## COc1cc2c(cc1OC)C(=O)N1C=C(c3cccc(C(F)(F)F)c3)C[C@H]1C=N2
[1]
  IC50: 46.8 nM
[2]
  GI50: 6 nM
  TGI: 30 nM
  CC50: 1350 nM

## COc1cc2c(cc1OC)C(=O)N1C=C(c3ccc(F)cc3)C[C@H]1[C@H](S(=O)(=O)O)N2
[1]
  IC50: 16.3 nM
[2]
  GI50: 5 nM
  TGI: 40 nM
  CC50: 1.6 nM

## COc1cc2c(cc1OC)C(=O)N1C=C(c3cccc4ccccc34)C[C@H]1C=N2
[1]
  IC50: 572 nM
[2]
  GI50: 138 nM
  TGI: 950 nM
  CC50: 13900 nM

## COc1cc2c(cc1OC)C(=O)N1C=C(c3c(OC)cccc3OC)C[C@H]1C=N2
[1]
  IC50: 61 nM
[2]
  GI50: 110 nM
  TGI: 1100 nM
  CC50: 11700 nM

## COc1cc2c(cc1OC)C(=O)N1C=C(c3ccc(OCCCN(C)C)cn3)C[C@H]1C=N2
[1]
  IC50: 9.4 nM
[2]
  GI50: 4 nM
  TGI: 60 nM
  CC50: 4070 nM

## COc1cc2c(cc1OC)C(=O)N1C=C(c3ccc(Cl)c(Cl)c3)C[C@H]1C=N2
[1]
  IC50: 106 nM
[2]
  GI50: 3 nM
  TGI: 50 nM
  CC50: 3020 nM

## COc1cc2c(cc1OC)C(=O)N1C=C(c3ccccc3)C[C@H]1[C@H](S(=O)(=O)O)N2
[1]
  IC50: 16.5 nM
[2]
  GI50: 54 nM
  TGI: 430 nM
  CC50: 2.5 nM

## COc1cc2c(cc1OC)C(=O)N1C=C(c3c(F)cccc3F)C[C@H]1C=N2
[1]
  IC50: 7.1 nM
[2]
  GI50: 25 nM
  TGI: 330 nM
  CC50: 4360 nM

## COc1cc2c(cc1OC)C(=O)N1C=C(c3cccnc3)C[C@H]1C=N2
[1]
  IC50: 18.2 nM
[2]
  GI50: 5 nM
  TGI: 70 nM
  CC50: 17000 nM

## COc1cc2c(cc1OC)C(=O)N1C=C(c3cccc(N)c3)C[C@H]1C=N2
[1]
  IC50: 59.5 nM
[2]
  GI50: 4 nM
  TGI: 50 nM
  CC50: 5890 nM

## COc1cc2c(cc1OC)C(=O)N1C=C(c3cccc4c3oc3ccccc34)C[C@H]1C=N2
[1]
  IC50: 162 nM
[2]
  GI50: 49 nM
  TGI: 210 nM
  CC50: 2820 nM

## COc1cc2c(cc1OC)C(=O)N1C=C(c3cccc4c3Sc3ccccc3S4)C[C@H]1C=N2
[1]
  IC50: > 1000 nM
[2]
  GI50: 501 nM
  TGI: 1740 nM
  CC50: 8910 nM

## COc1cc2c(cc1OC)C(=O)N1C=C(/C=C/c3ccc(C)cc3)C[C@H]1C=N2
[1]
  IC50: 41.1 nM
[2]
  GI50: 2 nM
  TGI: 50 nM
  CC50: 440 nM

## COc1cc2c(cc1OC)C(=O)N1CCC[C@H]1C=N2
[1]
  IC50: 488 nM
[2]
  GI50: 2140 nM
  TGI: 19000 nM
  CC50: 57500 nM

## COc1cc2c(cc1OC)C(=O)N1C=C(/C=C/c3ccc(F)cc3)C[C@H]1C=N2
[1]
  IC50: 0.13 nM
[2]
  GI50: 5 nM
  TGI: 10 nM
  CC50: 1100 nM

## COc1cc2c(cc1OC)C(=O)N1C=C(c3ccc(O)cc3)C[C@H]1C=N2
[1]
  IC50: 10.3 nM
[2]
  GI50: 2 nM
  TGI: 80 nM
  CC50: 3390 nM

## COc1cc2c(cc1OC)C(=O)N1C=C(c3ccc(C(=O)NCCO)cc3)C[C@H]1C=N2
[1]
  IC50: 161 nM
[2]
  GI50: 158 nM
  TGI: 1860 nM
  CC50: 12600 nM

## COc1cc2c(cc1OC)C(=O)N1C=C(c3ccc4ncccc4c3)C[C@H]1[C@H](S(=O)(=O)O)N2
[1]
  IC50: 1.3 nM
[2]
  GI50: 0.2 nM
  TGI: 4 nM
  CC50: 1.4 nM

## COc1cc2c(cc1OC)C(=O)N1C=C(c3ccc(Br)cc3)C[C@H]1C=N2
[1]
  IC50: 237 nM
